T cruzi repl: blocks replication of Trypanosoma cruzi; hit rate 1.4% among 300,000; inhibition, % (no concentration beside the values); T. cruzi beta-gal in NIH3T3, luminescence, 90 h;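 active = mean inhibition across valid replicates above about 55%, limit read from the data; inconclusive = mean below that limit but half or more replicates reach it; inactive = mean below it, under half of replicates reach it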;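 note: signal also drops with host cell toxicity which is not excluded here; 0% = plate median of DMSO wells and 100% = zero luminescence signal; higher percent means less beta-gal luminescence so fewer parasites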
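assay system = mouse NIH/3T3 fibroblasts infected with β-gal-expressing T. cruzi Tulahuen C4 | input = 5,000 NIH/3T3 host cells per well | buffer or medium = DMEM plus 2% FBS | timing = 3 h host attachment, then at least 90 h co-culture | measured by = GalScreen luminescence, 60 min | evaluation = luminescence reflecting intracellular parasite burden, expressed as percent inhibition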
Calb FLC: C. albicans growth modulation with fluconazole. hit rate 0.57% among 300,000. C. albicans CaCi-2 + fluconazole, Alamar Blue growth, 48 h. growth inhibition, % (test concentration not listed). AID 1979;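 active = growth inhibition above about 58% in most replicates, limit read from the data, passing the limit was not always enough; inconclusive = exactly half the replicates above a set limit; inactive = most replicates below a set limit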;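 note: all wells also contain fluconazole at 8 µg/ml as a sub-toxic cotreatment; 0% = median of DMSO wells and 100% = median of geldanamycin control wells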
Beta apoptosis: blocks beta cell apoptosis; INS-1E cytokine-induced death, ATP luminescence, 48 h; percent of positive-control rescue, neutral wells zero; protection from apoptosis, % (concentration not given with the values); hit rate 0.8% among 300,000;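 active = Every replicate reaches about 75%, or at least half do and their mean reaches it too, limit read from the data; inconclusive = At least half of replicates reach the limit but their mean does not; inactive = Under half of replicates reach the limit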;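 note: 0% = cytokine-treated negative control wells and 100% = positive control rescue; higher means more ATP so stronger rescue from cytokine killing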
CSC inhib: blocks cancer stem cells | cancer stem cell-like cells viability, luminescence | inhibition, % at 7.5 µM | hit rate 1.1% among 300,000; in the data active = inhibition above about 75%; inconclusive = no clear call, values can overlap the other calls; tested in HMLE shEcad cells
SKKanGAS inh: SKKanGAS growth inhibition | hit rate 1.3% among 300,000 | AID 1662 | inhibition, % at 7.5 µM | S. pyogenes SKKanGAS, kanamycin growth, BacTiter-Glo, 6 h;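 active = mean replicate score, as percent of positive control median, at least 50; inconclusive = mean below 50 but one replicate at or above 50; inactive = mean and every replicate below 50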;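 note: strain carries kanamycin resistance gene driven by streptokinase promoter and grows in 40 µg/ml kanamycin; loss of luminescence reflects streptokinase promoter inhibition or plain growth inhibition; 0% = median of DMSO wells and 100% = positive control at its reference dose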
Mdm2 MdmX PPI: disrupts the human Mdm2-MdmX interaction; O15151+Q00987; SaOS-2 split-luciferase Mdm2/MdmX complementation, luminescence; inhibition, % at 8 µM; hit rate 3% among 330,000;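 active = inhibition of at least 50% at 8 µM in the primary screen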
Target sequence (O15151 whole entry, looked up): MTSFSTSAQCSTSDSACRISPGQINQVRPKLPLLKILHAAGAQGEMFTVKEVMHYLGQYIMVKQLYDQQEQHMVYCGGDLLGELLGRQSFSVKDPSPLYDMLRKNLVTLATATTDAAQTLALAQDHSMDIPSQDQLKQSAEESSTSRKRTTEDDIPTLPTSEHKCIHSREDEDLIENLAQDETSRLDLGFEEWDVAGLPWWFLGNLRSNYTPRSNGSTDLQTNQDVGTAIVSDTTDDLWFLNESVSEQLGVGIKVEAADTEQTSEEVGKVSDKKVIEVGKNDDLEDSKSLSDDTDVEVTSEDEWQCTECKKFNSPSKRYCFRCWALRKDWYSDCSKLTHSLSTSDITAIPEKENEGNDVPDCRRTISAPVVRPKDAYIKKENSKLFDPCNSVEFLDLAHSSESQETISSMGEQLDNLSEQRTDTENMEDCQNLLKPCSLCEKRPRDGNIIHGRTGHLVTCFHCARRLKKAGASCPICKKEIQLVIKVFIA
Target sequence (Q00987 whole entry, looked up): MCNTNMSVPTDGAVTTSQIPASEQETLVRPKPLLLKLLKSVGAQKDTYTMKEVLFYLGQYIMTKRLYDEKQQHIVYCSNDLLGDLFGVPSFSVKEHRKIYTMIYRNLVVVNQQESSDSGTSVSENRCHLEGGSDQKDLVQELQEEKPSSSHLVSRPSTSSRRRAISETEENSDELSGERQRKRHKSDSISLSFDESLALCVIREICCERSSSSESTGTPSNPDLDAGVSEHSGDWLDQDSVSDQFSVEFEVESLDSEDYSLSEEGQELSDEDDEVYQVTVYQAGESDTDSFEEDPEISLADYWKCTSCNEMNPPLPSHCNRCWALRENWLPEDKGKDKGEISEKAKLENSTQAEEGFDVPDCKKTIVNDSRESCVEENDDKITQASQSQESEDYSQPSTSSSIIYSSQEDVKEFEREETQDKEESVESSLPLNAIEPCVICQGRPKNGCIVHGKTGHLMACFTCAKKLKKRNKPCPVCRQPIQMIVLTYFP
* hit, by the source's call; ? = inconclusive; / = not tested or not shown. Only some compounds are listed: those with a hit (about 5.7% of all), similar ones and a draw of the others.

SMILES	T cruzi repl	Calb FLC	Beta apoptosis	CSC inhib	SKKanGAS inh	Mdm2 MdmX PPI
COc1cc(/C=C/C(=O)N2CCCC2)cc(OC)c1OC	11	-7	-1	1	-1	17
Oc1ccc(Cl)cc1-c1cc(-c2ccccc2)n[nH]1	6	7	11	50	55*	33
COc1cccc2sc3ccc(C#Cc4ccc(N)cc4)cc3c(=O)c12	27	7	2	21	76*	-86
Cc1cc(=O)[nH]c(SCC(=O)Nc2ccc(Br)cc2)c1C#N	-6	38	6	46	55*	-4
Cc1cc(OC(C)C(=O)N2CCN(c3ccccc3)CC2)c2c(C)c(C)c(=O)oc2c1 (configuration not stated)	-6	-4	10	-20	-7	39
OC(COc1cccc2ccccc12)CN1CCN(c2cccc(Cl)c2)CC1 (configuration not stated)	-6	0	-3	36	52*	-7
NC(=O)c1c(NC(=O)c2ccccc2F)sc2c1CCCC2	5	82*	-3	-9	7	-189
NNC(=O)c1ccc(OCC2CC(c3ccc(Cl)cc3)=NO2)cc1 (configuration not stated)	18	-1	0	39	51*	28
Cc1ccc(NC(=O)Cn2c(=O)oc3cc(S(=O)(=O)N4CCC(C)CC4)ccc32)cc1C	-10	-1	76*	-1	2	17
O=C(Nc1nnc(-c2cc(Cl)ccc2Cl)o1)c1ccco1	-4	-6	-9	-4	74*	22
OCCN1CCN(CCOc2cccc(Cl)c2)CC1	66*	3	6	21	-11	24
O=C(Nc1ccc(Cl)cc1)Nc1cccc2nsnc12	26	-3	11	31	21	-96
O=C(CSCc1ccccc1Br)NNC(=S)NCc1ccco1	-15	3	-4	-1	3	-4
Cc1c(C(=O)O)sc2c1c(=O)n(Cc1ccccc1)c(=O)n2C	3	8	-3	0	10	-4
COc1ccc(NC(=O)CN(C)C(=O)c2cc(-c3ccccc3)nc3ccccc23)cc1	-4	-3	-10	-12	-7	-5
CC(C)C[C@H]1CN=C(N(C)C)N1CCc1cccc(F)c1	/	/	-8	-14	/	23
O=Nc1c(O)n(Cc2cccc(C(F)(F)F)c2)c2ccccc12	22	117*	-1	10	-8	36
CCCCN(C)C(=O)Cn1nc(Cc2ccncc2)c2ccccc2c1=O	-1	-5	-8	-3	3	18
CN1CCN(C2Cc3ccccc3Sc3cc(C(F)(F)F)ccc32)CC1 (configuration not stated)	53	53	41	?	12	50
CCOc1cc(N2CCOCC2)c(OCC)cc1NC(=O)CN1C(=O)NC(Cc2ccccc2)C1=O (configuration not stated)	1	7	-2	9	5	15
CCOC(=O)N1CCN(c2ccc(S(=O)(=O)N(Cc3ccccc3)Cc3ccccc3)cn2)CC1	44	3	104*	-5	9	12
CN1CCN(c2nc(-c3ccc(Br)cc3)nnc2-c2ccccc2)CC1	65*	-8	7	15	-12	4
COc1ccc(CCNC(=O)CCNC(=O)c2ccco2)cc1OC	-7	4	0	-1	0	18
Cc1cccc2c(C(=O)O)cc(-c3cccnc3)nc12	-5	-8	-7	-12	-23	-17
COc1cc(-n2c(=O)c3ccccc3n(CC(=O)c3ccc(F)cc3)c2=O)cc(OC)c1OC	4	0	-4	4	-3	44
SMILES	T cruzi repl	Calb FLC	Beta apoptosis	CSC inhib	SKKanGAS inh	Mdm2 MdmX PPI
Cc1ccc(-n2cccc2/C=C2/C(=N)N3C(=NC2=O)SN=C3S(C)(=O)=O)cc1	-4	-4	1	12	48	3
Cc1ccc(C(=O)N(C)CC(=O)Nc2ccc(Cl)c(C(F)(F)F)c2)cc1S(=O)(=O)N1CCCCC1	/	/	8	/	/	46
O=C(NNC1=C(C(=O)C(F)(F)F)CCC1)c1ccc(Br)cc1	-12	92*	6	107*	106*	40
COc1ccc(-c2cc(-c3ccccc3O)[nH]n2)cc1	-10	-3	8	-11	29	-186
Cc1ccc(-c2csc(Nc3ccc(C(=O)O)cc3)[n+]2Cc2ccccc2)cc1	39	-3	9	41	-15	18
CC(C)(C)n1nnnc1C(c1cccs1)N1CCN(c2ccccc2)CC1 (configuration not stated)	-7	?	/	0	4	11
CCOC(=O)c1cnc(-n2nc(C)cc2C)nc1Nc1ccc(C)cc1	10	6	/	/	95*	/
COc1ccc(CCN(C)C(=O)C2CCCN(C3CCN(Cc4ccccc4)CC3)C2)cc1OC (configuration not stated)	28	/	-7	-4	-4	19
COc1ccc(-n2c(-c3ccc(Cl)cc3)c[n+]3c2CCc2ccccc2-3)cc1	74*	108*	110*	-1	-10	18
CNCCCOc1cccc(Oc2ccccc2)c1	60*	-24	-3	34	-3	-3
c1ccc(Oc2cccc(Oc3ccccc3)n2)cc1	-3	2	-3	4	2	4
CC(=O)c1cccc(NS(=O)(=O)c2ccc(N/C=C/C(=O)c3ccc(F)cc3)cc2)c1	-18	-6	112*	1	23	36
Cc1ccccc1OCCC(=O)Nc1cc(S(=O)(=O)N2CCOCC2)ccc1OC(C)C	11	2	/	-2	12	18
COc1ccc(CNCC(O)COc2ccc(C(C)(C)c3ccccc3)cc2)cc1 (configuration not stated)	43	8	15	109*	5	38
COc1ccc(NS(=O)(=O)c2cccc(C(=O)N/N=C(\C)c3ccc(-n4ccnc4)cc3)c2)cc1	11	4	2	95*	18	8
CCCCCCCCCCCC(=O)c1c(O)cccc1O	-21	1	-2	-5	103*	17
Brc1ccc(CN2CCN(c3ccccc3)CC2)o1	-8	-48	-1	5	-1	14
Cc1cccc(-c2nnc(NC(=O)c3ccc(Cl)cc3)o2)c1	-19	?	-1	89*	122*	44
COc1ccc(CN(C)c2ccc(S(=O)(=O)N3CCN(C)CC3)cc2[N+](=O)[O-])cc1OC	/	/	102*	/	/	9
Cc1ccc(Cl)cc1N1CCN(C(CC(C)C)c2nnnn2CC2CCCO2)CC1 (configuration not stated)	-21	-10	5	101*	-3	24
Cc1ccccc1CSc1ccc(-c2ccc3c(c2)OCO3)nn1	27	-34	-4	87*	-9	-138
C=CCOc1cccc(C2/C(=C(\O)c3ccc4c(c3)OCCO4)C(=O)C(=O)N2CCN2CCOCC2)c1 (configuration not stated)	-32	0	/	-18	2	16
Fc1ccccc1Cc1noc(CN2CCN(Cc3ccc4c(c3)OCO4)CC2)n1	60*	-20	-1	11	-4	26
CC1N(C)c2cc(NC(=O)c3cccs3)c(P(=O)(Nc3ccc([N+](=O)[O-])cc3)N3CCOCC3)cc2C1(C)C (configuration not stated)	64*	74	24	6	25	44
Cc1sc(NC(=S)NC(=O)c2ccco2)c(C#N)c1C	10	-7	0	4	-1	4

High-throughput results: PubChem, several laboratories
